Hits are enriched below; roughly 7.2% of the tested compounds scored in any of these assays.
HEK293 NFkB inh: inhibitors of PMA/ionomycin-induced NF-kB reporter, primary screen, antigen receptor NF-kB inhibitor project, cell-based, HEK-293 luciferase reporter, luminescence; HEK-293 NF-kB luciferase reporter; inhibition, % at 3 µM; hit rate 0.21% among 62,000;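 active = inhibition above the mean of all tested compounds plus 3 SD, cut at about 40% in these data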;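 also: 0% = stimulated DMSO wells and 100% = 10 µM reference inhibitor 5653914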
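Timing: 1 h pretreatment, 16 h stimulation, 37 °C; system: HEK-293 cells with stable firefly luciferase reporter driven by four HIV NF-kB elements; doses: 3 µM once, 0.30% DMSO; measured by: luciferase luminescence; control set: DMSO and 10 µM reference inhibitor; repeats: single test; reagent: PMA plus ionomycin mix as NF-kB-activating stimulus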
DAT uptake mod: changed hDAT dopamine uptake under cocaine IC80, either direction, primary screen, cocaine antagonist project, cell-based, LLC-PK1 hDAT, [14C]-dopamine uptake, MLSMR | Sodium-dependent dopamine transporter (Homo sapiens), Q01959 | LLC-PK1 hDAT cells, [14C]-dopamine uptake with cocaine IC80; actives deviate in either direction | B-score at 10 µM | hit rate 1.3% among 110,000;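 active = Z score or B-score, a plate-position-corrected score, falls beyond the plate's 99.7% confidence bounds, in either direction; inactive = both scores lie inside the 99.7% bounds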;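 also: scored against the spread of the other compound wells on the same plate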
M1 ag: M1 muscarinic receptor agonists, primary screen, CHO-M1 cells, Fluo-4 calcium, agonist mode. Muscarinic acetylcholine receptor M1. Fluo-4 calcium fluorescence; hits give high values. B-score at 10 µM. hit rate 3% among 64,000;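 active = fluorescence rise, raw or as B-score row- and column-corrected plate score, outside the 99.7% band of its plate's samples, either direction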
D1 allo mod: D1 CRE-luciferase signal change, two-sided – cell-based, HEK293 D1, dopamine EC30, D1 allosteric modulator project, primary screen. D(1A) dopamine receptor (Homo sapiens), P21728. dopamine EC30 potentiation; actives deviate in either direction. B-score at 10 µM. hit rate 5.9% among 58,000. AID 641, 2007;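 active = luminescence count or its row- and column-corrected plate score outside the 99.7% band of the plate's sample wells, on either side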
M1 antagonist: antagonists of rat M1 muscarinic receptor; hit rate 3.4% among 64,000; B-score at 10 µM; Muscarinic acetylcholine receptor M1 (Rattus norvegicus), P08482; CHO-M1 cells, Fluo-4 calcium, ACh EC80 antagonist mode; hits give low values;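 active = calcium fluorescence response, raw or row-and-column corrected B-score, differing from the plate sample mean either way at a set confidence level, mostly lower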
BAP1 block: inhibitors of BAP1 deubiquitinase, primary screen, biochemical, Ub-AMC fluorescence, kinetic; Ubiquitin carboxyl-terminal hydrolase BAP1 (Homo sapiens), Q92560; recombinant BAP1, Ub-AMC hydrolysis fluorescence kinetic; hits give low values; calls only at 20 µM; AID 436, 2006; hit rate 0.48% among 72,000;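 active = activity remaining at or below 50% of control, provided the compound also passes the data quality filters; inactive = the rest, including low values that fail the filters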;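 also: 100% = DMSO wells rate and 0% = substrate alone blank rate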
Target sequence (Q92560 whole entry, looked up): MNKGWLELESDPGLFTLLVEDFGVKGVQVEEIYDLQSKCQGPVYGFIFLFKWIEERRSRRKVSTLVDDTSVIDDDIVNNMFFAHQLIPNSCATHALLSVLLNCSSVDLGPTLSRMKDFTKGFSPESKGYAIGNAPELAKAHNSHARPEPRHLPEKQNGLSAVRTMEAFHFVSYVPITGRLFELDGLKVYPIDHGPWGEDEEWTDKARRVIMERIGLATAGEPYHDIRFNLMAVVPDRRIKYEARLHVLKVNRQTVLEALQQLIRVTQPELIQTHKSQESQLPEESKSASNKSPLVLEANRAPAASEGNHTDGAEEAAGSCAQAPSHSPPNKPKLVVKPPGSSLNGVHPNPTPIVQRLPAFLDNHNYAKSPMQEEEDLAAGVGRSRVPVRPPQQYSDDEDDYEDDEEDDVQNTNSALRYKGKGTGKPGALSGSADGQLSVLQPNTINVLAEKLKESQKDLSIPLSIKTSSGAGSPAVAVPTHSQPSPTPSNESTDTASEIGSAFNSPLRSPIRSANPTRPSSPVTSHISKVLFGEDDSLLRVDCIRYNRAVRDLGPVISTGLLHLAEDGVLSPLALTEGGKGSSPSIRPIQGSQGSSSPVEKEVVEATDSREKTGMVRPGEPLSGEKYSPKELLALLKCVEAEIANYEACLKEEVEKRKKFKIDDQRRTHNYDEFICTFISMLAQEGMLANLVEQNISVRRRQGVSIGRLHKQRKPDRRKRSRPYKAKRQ
Active calls of the source: *; i = inactive; / = no result shown.

SMILES	HEK293 NFkB inh	DAT uptake mod	M1 ag	D1 allo mod	M1 antagonist	BAP1 block
Cc1ccc(NC(=O)c2ccccc2-c2nc3ccccc3[nH]2)cc1C	/	/	/	/	/	i
NC(=O)NC(=O)C[n+]1cccc(C(N)=O)c1	/	/	/	/	/	i
Cc1ccc(S(=O)(=O)Cc2ccc(C(=O)NCCCN3CCCC3=O)o2)cc1	12.8	0.312	-0.114	-3.33*	-0.208	i
Cn1c(=O)n(Cc2ccccc2)c(=O)c2c1nc1n2CCCN1Cc1ccccc1	17.7	-0.0385	0.439	0.00533	2.9*	i
COc1ccc(CNC(=O)CCn2c(=O)oc3ccccc32)cc1	0.5	0.832	0.653	-0.393	-0.23	i
CCOC(=O)C1=C(C(=O)OCC)SC(=C2C(=S)C(C)(C)N(C(=O)C(F)(F)F)c3ccc(OCC)cc32)S1	/	/	/	/	/	i
O=C(CCn1nc(-c2ccc(Cl)cc2)ccc1=O)N1CCOCC1	13.8	0.76	-0.284	-0.143	0.259	i
CCOc1cc(NC(=O)c2ccco2)c(OCC)cc1NC(=O)CCc1ccccc1OC	11.2	-0.238	-0.486	/	1.19	/
Nc1c(-c2ccc(Cl)cc2)cnn1-c1cccc([N+](=O)[O-])c1	/	-3.04*	/	/	/	/
COc1ccc(C2=CC(c3ccc(F)cc3)n3nnnc3N2)cc1 (stereo not given)	8.0	/	0.532	/	0.221	i
CCOc1ccc2nc(NC(=O)Nc3cccs3)sc2c1	-48.6	-0.865	-4.98e-05	-3.78*	-0.0212	i
O=C(Cc1cccs1)N1CCC(c2nc3c(nnn3Cc3ccc(F)cc3)c(=O)[nH]2)CC1	14.9	1.83	0.00695	-0.112	-0.536	i
CCn1c(COc2ccccc2C)nnc1SCC(=O)CC(=O)Nc1ccccc1OC	15.8	3.13*	1.76	-0.638	0.521	i
CN1CCN(c2nc(-c3ccco3)cc(C(F)(F)F)n2)CC1	/	-0.741	/	/	/	/
COc1ccc(NC(=O)C=C(C)C)cc1Cl	-35.4	-0.91	-0.442	-3.79*	0.263	i
C=CCOc1ccc(C2Oc3ccccc3C3CC(c4ccc(OC)cc4)=NN32)cc1 (stereo not given)	/	/	/	/	/	i
COc1cccc(-c2nnc(SCC(=O)Nc3ccc4c(c3)OCCO4)n2Cc2ccco2)c1	-0.8	-0.449	5.82*	0.288	-0.121	i
O=C(Nc1ccc(-c2nc3ccccc3o2)cc1)C1CCCO1 (stereo not given)	-52.1	-0.426	-0.999	-5.22*	-0.705	i
COc1ccc(CNc2ccc(-c3ccccc3OC)nn2)cc1	/	3.23*	/	/	/	/
CCOC(=O)C1=C(C)NC(=O)CC1c1ccccc1F (stereo not given)	/	/	/	/	/	i
C=C(Br)Cn1c(CC(C)C)nc2ccccc21	-0.1	-0.905	-0.341	-3.27*	1.29	i
COC(=O)c1nn(-c2ccccc2)c(Cl)c1/C=N/OCc1ccc(C)cc1	/	1.61*	/	/	/	/
O=C(O)c1ccccc1C(=O)Nc1ccc2c(c1)OCCO2	/	/	/	/	/	i
NC(=O)C1CCN(CCCNC2CC(=O)N(Cc3ccc(N4CCCC4=O)cc3)C2=O)CC1 (stereo not given)	8.9	-0.0832	4.23*	-0.424	0.075	i
CCOc1ccc(OCC)c(NC(=O)CN(c2ccc(C)cc2)S(=O)(=O)c2c(C)noc2C)c1	9.9	-0.382	-1.28	4.65*	-0.741	i
SMILES	HEK293 NFkB inh	DAT uptake mod	M1 ag	D1 allo mod	M1 antagonist	BAP1 block
CC(C)C(=O)N1CCC(CN=Cc2c(O)n(C3CCCCC3)c(=O)n(C3CCCCC3)c2=O)CC1	8.8	3.19*	1.66	0.0934	0.0316	i
COc1ccc(N2CCN(C(=O)CSc3nnc(CNc4ccccc4)o3)CC2)cc1	9.6	-0.709	-2.5*	0.496	-0.31	i
O=C(c1cc(-c2ccc(Cl)c(Cl)c2)on1)N1CCCC1	11.5	1.44	-0.182	0.909	0.667	i
O=C(NCCCN1CCOCC1)c1c(O)c2ccccc2[nH]c1=O	10.2	0.188	0.000579	/	0.0216	i
Nc1c(C(=O)NCCN2CCOCC2)c2nc3ccccc3nc2n1-c1ccc2c(c1)OCO2	11.6	0.382	-0.142	0.263	0.00783	i
CCOC(=O)N1CCN(CCC(=O)c2ccc(Cl)cc2)CC1	11.9	-0.00224	3.41*	-0.416	-0.806*	i
c1ccc(CN2C3=NCCN3c3ccccc32)cc1	/	/	/	/	/	i
Cc1cc(C)c2ccc(C=Cc3ccccc3[N+](=O)[O-])nc2c1O	/	/	/	/	/	i
COc1ccc(CNC(=O)C2CC(=O)N(c3ccc(Cl)cc3)C2)cc1 (stereo not given)	/	/	/	/	/	i
Cc1c(C#N)c2ncn(Cc3ccccc3)c(=O)c2n1-c1ccccc1	20.3	0.331	0.278	13.3*	-0.0126	i
Cc1ccc(C)c(NC2=NC3(CCCCC3)N=C(N)N2)c1	1.2	0.362	-0.382	-5.99*	0.85	i
Cc1ccc2oc(-c3ccc(C)c(NC(=O)c4ccc([N+](=O)[O-])cc4)c3)nc2c1	/	/	/	/	/	i
Cc1cc(C)c(N=C2CCCN2Cc2ccccc2)c(C#N)c1	/	3*	/	/	/	/
c1ccc(CC2CCN(c3nc4ccccc4n4nnnc34)CC2)cc1	14.3	0.626	-1.58	0.233	0.0174	i
Cc1ccc(NC2=NC3(CCCCC3)N=C(N)N2)c(C)c1	11.9	-0.696	0.469	-4.11*	0.18	i
O=C(NCc1n[nH]c(=S)n1-c1ccccc1Cl)c1ccc(S(=O)(=O)N2CCOCC2)cc1	/	/	/	/	/	i
CCOc1ccc(NC(=O)c2ccco2)cc1	-9.9	-0.747	0.00845	-4.84*	0.143	i
CC(C)CCN=Cc1c(O)n(-c2ccccc2)c(=O)c2ccccc12	/	-1.49	/	/	/	/
Cc1sc2nc(SCC(=O)NCc3ccco3)n(C)c(=O)c2c1C	8.9	-0.677	-0.165	-2.59*	-0.543	i
CCc1ccc(S(=O)(=O)NC(CC(=O)O)c2ccccc2)cc1 (stereo not given)	10.7	-0.704	0.0684	-6.46*	-0.561	i
Cc1ccc2cc(C(c3nnnn3C3CCCC3)N3CCN(c4ccc(F)cc4)CC3)c(=O)[nH]c2c1 (stereo not given)	13.2	3.73*	-0.638	-0.523	-1.28	/
O=C(NCc1nc2ccccc2[nH]1)C1=C[C@H](C2CCCCC2)C[C@H](OCCCCO)O1	/	1.88*	/	/	/	/
CCOC(=O)CNS(=O)(=O)c1c(C)noc1C	13.5	-0.692	0.0106	0.241	0.724	i
Cc1ccc(CN(Cc2cc3cccc(C)c3[nH]c2=O)C(=O)N(C)C)cc1	15.1	0.00808	0.171	-0.352	0.466	i
O=C(O)c1cccc(CSc2nc(-c3ccc(Cl)cc3)cc(C(F)(F)F)n2)c1	/	3.01*	/	/	/	/
Cc1cc(C)nc(NC(=O)c2ccc(Cl)c(Cl)c2)n1	/	0.154	/	/	/	/

Screens deposited in PubChem by several laboratories.
